Experimental findings from ChEMBL document CHEMBL1221168, “Activity-based probes that target diverse cysteine protease families” (Nat Chem Biol, 2005) are described below.

Activity calls are given as the source filed them. The rule behind the calls is not given here. Square brackets hold non-standard residues; d marks the D form. Peptide text beside a SMILES is read from it. * marks the point of attachment. ξ: configuration not given here. AspCH2OBz(2,6-Me2) = Cc1cccc(C)c1C(=O)OCC(=O)[C@H](CC(=O)O)N*; Biotin = O=C1N[C@H]2[C@H](CS[C@H]2CCCCC(=O)*)N1; Tyr(3-I) = N[C@@H](Cc1ccc(O)c(I)c1)C(=O)O; X1 = O=C1N[C@@H]2CSC(CCCCC(=O)*)[C@@H]2N1; ξD = NC(CC(=O)O)C(=O)O; Ahx = NCCCCCC(=O)O; CH2F = FC*

Experiment [1] has as its target T1, Caspase-3 (Homo sapiens) (UniProt P42574).
T1 sequence (whole entry): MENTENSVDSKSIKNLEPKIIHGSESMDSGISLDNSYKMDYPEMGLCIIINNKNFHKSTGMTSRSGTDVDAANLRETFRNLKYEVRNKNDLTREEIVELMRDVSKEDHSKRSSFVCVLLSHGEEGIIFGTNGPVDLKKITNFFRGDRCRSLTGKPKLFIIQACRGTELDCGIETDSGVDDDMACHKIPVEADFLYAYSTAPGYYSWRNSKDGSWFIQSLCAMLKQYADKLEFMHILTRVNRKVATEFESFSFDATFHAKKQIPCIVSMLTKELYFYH
Nature of the experiment: Binding affinity to human recombinant caspase 3 assessed as protein labeling by SDS-PAGE based affinity blotting. Conditions: tested as the 125I-labelled form.

The next experiment deals with T2, Caspase-6 (Homo sapiens) (UniProt P55212).
T2 sequence (whole entry): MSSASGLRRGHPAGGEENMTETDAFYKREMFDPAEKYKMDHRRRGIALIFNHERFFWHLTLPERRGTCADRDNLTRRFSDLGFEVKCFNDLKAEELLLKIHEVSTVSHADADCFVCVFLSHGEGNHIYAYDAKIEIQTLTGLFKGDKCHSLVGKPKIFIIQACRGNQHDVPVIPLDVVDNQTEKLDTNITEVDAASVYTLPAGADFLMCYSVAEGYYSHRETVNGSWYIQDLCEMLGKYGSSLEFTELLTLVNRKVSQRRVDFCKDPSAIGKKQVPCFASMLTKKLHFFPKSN
Nature of the experiment: Binding affinity to human recombinant caspase 6 assessed as protein labeling by SDS-PAGE based affinity blotting. Conditions: tested as the 125I-labelled form.

Experiment [2] has as its target T3, Caspase-7 (Homo sapiens) (UniProt P55210).
T3 sequence (whole entry): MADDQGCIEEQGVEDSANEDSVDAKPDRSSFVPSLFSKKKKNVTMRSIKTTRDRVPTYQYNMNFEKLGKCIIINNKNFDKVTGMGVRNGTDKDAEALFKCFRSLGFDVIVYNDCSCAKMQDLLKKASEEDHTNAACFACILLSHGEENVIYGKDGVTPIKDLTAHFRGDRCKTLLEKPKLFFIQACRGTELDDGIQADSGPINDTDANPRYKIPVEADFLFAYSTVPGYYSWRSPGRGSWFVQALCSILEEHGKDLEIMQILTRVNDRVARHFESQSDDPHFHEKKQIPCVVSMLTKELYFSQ
In words: Binding affinity to human recombinant caspase 7 assessed as protein labeling by SDS-PAGE based affinity blotting. To be noted: tested as the 125I-labelled form.

The target of the next experiment is Caspase-8 (Homo sapiens) (UniProt Q14790). In words: Binding affinity to human recombinant caspase 8 assessed as protein labeling by SDS-PAGE based affinity blotting. To be noted: tested as the 125I-labelled form.
Caspase-8 (Homo sapiens), sequence (Q14790 217-374 limits assumed): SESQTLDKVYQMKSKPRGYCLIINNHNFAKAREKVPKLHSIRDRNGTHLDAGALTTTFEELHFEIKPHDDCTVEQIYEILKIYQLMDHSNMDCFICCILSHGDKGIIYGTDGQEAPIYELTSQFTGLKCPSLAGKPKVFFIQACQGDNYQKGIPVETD
Caspase-8 (Homo sapiens), sequence (Q14790 385-479 limits assumed): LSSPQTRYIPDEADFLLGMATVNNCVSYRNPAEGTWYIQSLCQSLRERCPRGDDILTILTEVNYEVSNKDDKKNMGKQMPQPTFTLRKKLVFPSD
For experiment [3], the target named is T4, Caspase-9 (Homo sapiens) (UniProt P55211).
T4 sequence (whole entry): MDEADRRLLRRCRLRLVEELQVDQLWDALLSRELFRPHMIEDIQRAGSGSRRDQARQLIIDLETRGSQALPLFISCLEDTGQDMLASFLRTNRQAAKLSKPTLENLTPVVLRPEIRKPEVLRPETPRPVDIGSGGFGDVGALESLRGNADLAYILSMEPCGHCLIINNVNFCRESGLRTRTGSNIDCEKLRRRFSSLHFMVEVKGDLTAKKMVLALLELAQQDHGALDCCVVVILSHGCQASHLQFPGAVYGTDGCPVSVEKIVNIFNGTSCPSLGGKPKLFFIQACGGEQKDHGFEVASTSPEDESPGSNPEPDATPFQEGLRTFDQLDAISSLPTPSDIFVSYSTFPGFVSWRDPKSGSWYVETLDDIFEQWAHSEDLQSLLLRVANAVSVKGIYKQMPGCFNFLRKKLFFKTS
Nature of the experiment: Binding affinity to human recombinant caspase 9 assessed as protein labeling by SDS-PAGE based affinity blotting. Conditions: tested as the 125I-labelled form.

Experiment [4] has as its target T4, Caspase-9 (Homo sapiens). Nature of the experiment: Binding affinity to caspase 9 in human Sh-SY-5Y cells extracts assessed as protein labeling by SDS-PAGE based affinity blotting. It counts as cell-free.
In experiment [5] the target is T5, Legumain (Homo sapiens) (UniProt Q99538).
T5 sequence (whole entry): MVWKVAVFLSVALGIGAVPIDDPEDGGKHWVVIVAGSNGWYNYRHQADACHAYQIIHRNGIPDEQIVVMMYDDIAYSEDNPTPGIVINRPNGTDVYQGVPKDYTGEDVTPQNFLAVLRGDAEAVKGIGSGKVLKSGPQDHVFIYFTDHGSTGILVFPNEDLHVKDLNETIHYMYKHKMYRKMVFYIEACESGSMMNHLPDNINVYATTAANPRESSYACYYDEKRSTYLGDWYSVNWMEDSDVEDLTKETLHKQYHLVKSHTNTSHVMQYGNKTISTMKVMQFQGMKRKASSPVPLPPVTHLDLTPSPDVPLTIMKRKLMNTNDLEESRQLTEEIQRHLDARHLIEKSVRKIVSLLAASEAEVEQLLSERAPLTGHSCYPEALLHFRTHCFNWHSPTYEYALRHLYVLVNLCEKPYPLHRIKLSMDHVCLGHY
Nature of the experiment: Binding affinity to human purified legumain assessed as protein labeling. Conditions: tested as the 125I-labelled form.

In a further experiment the target is T6, Legumain (Mus musculus) (UniProt O89017).
T6 sequence (whole entry): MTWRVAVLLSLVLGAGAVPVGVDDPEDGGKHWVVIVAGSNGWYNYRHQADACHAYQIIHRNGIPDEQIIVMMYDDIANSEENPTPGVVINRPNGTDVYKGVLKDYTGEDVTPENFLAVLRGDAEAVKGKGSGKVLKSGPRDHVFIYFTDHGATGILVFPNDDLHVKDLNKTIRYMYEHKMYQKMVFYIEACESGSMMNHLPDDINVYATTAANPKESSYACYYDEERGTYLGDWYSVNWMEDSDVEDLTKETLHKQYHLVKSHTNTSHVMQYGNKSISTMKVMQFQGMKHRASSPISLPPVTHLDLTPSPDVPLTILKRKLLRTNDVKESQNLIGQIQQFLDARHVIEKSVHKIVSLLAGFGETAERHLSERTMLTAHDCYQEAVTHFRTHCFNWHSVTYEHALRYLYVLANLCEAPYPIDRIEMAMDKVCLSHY
In words: Binding affinity to legumain in mouse spleen lysates assessed as protein labeling at 10 uM after 30 mins by SDS-PAGE based affinity blotting. It counts as tissue-based. To be noted: tested as the 125I-labelled form.

Experiment [6] has as its target T5, Legumain (Homo sapiens). In words: Binding affinity to legumain in human 2.2.93 cells assessed as protein labeling at 10 uM after 30 mins by SDS-PAGE based affinity blotting. It counts as cell-based. Conditions: tested as the 125I-labelled form. Summed up: (§1)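 B cell lines (2.2.93, 8.1.6, Raji) and Jurkat T cell pellets were lysed in 50 mM citrate phosphate, 1% CHAPS, 0.5% Triton, 5 mM DTT for 10 min on ice, then spun at 14,000g for 15 min at 4 °C. Lysates were set to 1 mg/ml in citrate phosphate pH 5.8, 0.1% CHAPS, 5 mM DTT and labeled for 30 min at 37 °C. Read-out was SDS-PAGE and biotin affinity blot.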

In experiment [7] the target is T5, Legumain (Homo sapiens). Nature of the experiment: Binding affinity to legumain in human 8.1.6 cells assessed as protein labeling at 10 uM after 30 mins by SDS-PAGE based affinity blotting. It counts as cell-based. Conditions: tested as the 125I-labelled form. Summed up:
as §1

The target in experiment [8] is T5, Legumain (Homo sapiens). Nature of the experiment: Binding affinity to legumain in human Raji cells assessed as protein labeling at 10 uM after 30 mins by SDS-PAGE based affinity blotting. It counts as cell-based. Conditions: tested as the 125I-labelled form. The gist of the method:
as §1

In experiment [9] the target is T5, Legumain (Homo sapiens). In words: Binding affinity to legumain in human Jurkat T cells assessed as protein labeling at 10 uM after 30 mins by SDS-PAGE based affinity blotting. It counts as cell-based. Conditions: tested as the 125I-labelled form. Summed up: as §1
Experiment [10] has as its target T5, Legumain (Homo sapiens). Nature of the experiment: Binding affinity to legumain in human 8.1.6 cells assessed as protein labeling at 10 uM after 30 mins immunoprecipitation. It counts as cell-based. To be noted: tested as the 125I-labelled form. The gist of the method:
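8.1.6 B cell lysate at 1 mg/ml in citrate phosphate pH 5.8, 0.1% CHAPS, 5 mM DTT was labeled with probe for 30 min at 37 °C. Legumain was then immunoprecipitated with polyclonal anti-legumain antisera. Input, pellet and supernatant were probed for biotinylated proteins.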

Experiment [11] deals with T5, Legumain (Homo sapiens). In words: Binding affinity to legumain in human 8.1.6 cells assessed as protein labeling at 1 uM at acidic pH after 30 mins by SDS-PAGE based affinity blotting. Conditions: tested as the 125I-labelled form.
The target in experiment [12] is T1, Caspase-3 (Homo sapiens). Nature of the experiment: Binding affinity to caspase 3 in human Sh-SY-5Y cells extracts assessed as protein labeling by SDS-PAGE based affinity blotting. It counts as cell-free.
Experiment [13] has as its target T3, Caspase-7 (Homo sapiens). Nature of the experiment: Binding affinity to caspase 7 in human Sh-SY-5Y cells extracts assessed as protein labeling by SDS-PAGE based affinity blotting. It counts as cell-free.

Turning to `CC(=O)N[C@@H](CCCCNC(=O)CCCCC1SC[C@H]2NC(=O)N[C@@H]12)C(=O)N[C@@H](Cc1ccc(O)c(I)c1)C(=O)NCCCCCC(=O)N[C@@H](CCC(=O)O)C(=O)N[C@H](C(=O)N[C@@H](CC(=O)O)C(=O)COC(=O)c1c(C)cccc1C)C(C)C` (stereo not given in full) (Ac-K(X1)[Tyr(3-I)][Ahx]EV-{AspCH2OBz(2,6-Me2)}), the outcome on Caspase-3 (Homo sapiens) [1], on Caspase-7 (Homo sapiens) [2], on Caspase-8 (Homo sapiens), at Caspase-9 (Homo sapiens) [3] and on Caspase-9 (Homo sapiens) [4] was Active. Besides, the result at Caspase-6 (Homo sapiens) was inactive.
As to `CC(=O)N[C@@H](CCCCNC(=O)CCCCC1SC[C@H]2NC(=O)N[C@@H]12)C(=O)N[C@@H](Cc1ccc(O)c(I)c1)C(=O)NCCCCCC(=O)N[C@@H](CC(=O)O)C(=O)COC(=O)c1c(C)cccc1C` (stereo not given in full), the outcome at Legumain (Homo sapiens) [5], on Legumain (Mus musculus), on Legumain (Homo sapiens) [6], on Legumain (Homo sapiens) [7], on Legumain (Homo sapiens) [8] and at Legumain (Homo sapiens) [9] was Active. For the same molecule, the result at Legumain (Homo sapiens) [10], at Caspase-3 (Homo sapiens) [1], on Caspase-6 (Homo sapiens), on Caspase-7 (Homo sapiens) [2], at Caspase-8 (Homo sapiens) and at Legumain (Homo sapiens) [11] was Active.
Consider `COC(=O)CC(NC(=O)[C@H](C)NC(=O)[C@@H](NC(=O)CCCCCNC(=O)CCCC[C@@H]1SC[C@@H]2NC(=O)N[C@@H]21)C(C)C)C(=O)CF` (stereo partly drawn) ({Biotin-Ahx}-Val-Ala-[ξD](OMe)-CH2F), for which the result on Caspase-3 (Homo sapiens) [12] and on Caspase-7 (Homo sapiens) [13] was Active.
